# In the library only some 2.6% were active in any assay of this set; here they are far more common.
# Wnt act – Wnt/beta-catenin pathway activation; Wnt/beta-catenin reporter cell assay, activator, plate reader; activation, % at 9.35 µM; 300,000 tested, 1.2% active; in the data active = activation above about 30%, passing the limit was not always enough; inconclusive = no clear call, values can overlap the other calls
# MITF act – increases MITF-driven TRPM1 promoter luciferase signal; SK-MEL-5 TRPM1-promoter luciferase, 24 h; % of positive control, neutral wells = 0; activation, % at 12.5 µM; 300,000 tested, 0.75% active;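 active = mean activation of at least 80% with every replicate also reaching 80%; inconclusive = mean reaches 80% but some replicate falls short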
# Xi reactivation – activators of X-chromosome reactivation in mouse fibroblasts; XiGFP mouse fibroblasts, % GFP-positive cells imaging, 3 d; cells co-treated with 5-aza-dC sensitizer; scaled so ellipticine positive control = 100%; activation, % at 7.58 µM; 360,000 tested, 0.055% active; AID 743238;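 active = mean normalized replicate activation at least 10% and every replicate at or above 10%; inconclusive = only one of the two criteria met; inactive = mean below 10% and not all replicates reach 10%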
#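 System: 68-5-11 XiGFP fibroblast line | Buffer or medium: DMEM containing 5-aza-dC | Compound: Single point | Times: Compounds 3 days, fix/stain 15 min at room temperature | Benchmarks: Positive control ellipticine, 6 µM final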
# esBAF inh – SWI/SNF esBAF complex inhibition; reporter increase, % at 12.5 µM; 350,000 tested, 2% active; mouse ES cells, Bmi1-luciferase knock-in reporter, 24 h; 100% = twice the neutral-well signal; AID 602393; in the data active = activation above about 40%; inconclusive = no clear call, values can overlap the other calls;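 also: a rise in the Bmi1 reporter signal indicates esBAF inhibition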
# Vif imaging – HIV Vif inhibition; HEK293T cells, Vif self-association by quenched fluorescence, imaging, 24 h; inhibition, % at 7.49 µM; 340,000 tested, 0.35% active; AID 602346; in the data active = inhibition above about 50%, passing the limit was not always enough; inconclusive = no clear call, values can overlap the other calls; inactive = below about 31%
# A number is an active result; - = inactive; ? = inconclusive; . = not tested or not shown.
SMILES,Wnt act,MITF act,Xi reactivation,esBAF inh,Vif imaging
C[C@@H]1CN([C@@H](C)CO)C(=O)c2c(c3ccccc3n2C)-c2ccccc2CO[C@@H]1CN(C)Cc1ccccc1,.,.,-,.,.
COc1ncnc2sc(-c3ccccc3)cc12,.,-,.,50.1,.
CC(=O)Nc1cccc(-c2nnc(-c3ccccc3)o2)c1,34.9,.,.,?,-
CCC(C)c1ccc(NC(=O)C2CCCN(c3ncccn3)C2)cc1 (centres undefined),.,.,.,48,-
Cc1cccc2c1-c1sc(C(=O)Nc3nccs3)cc1CO2,-,-,-,47.3,-
C[C@H](CO)N1C[C@H](C)[C@H](CN(C)Cc2ccc(Cl)c(Cl)c2)OCCCC[C@H](C)Oc2ccc(NC(=O)Nc3ccc(F)cc3)cc2C1=O,.,.,-,-,.
C=CCn1c2ccccc2c(=O)c2cc(C#CC[C@@H](C)O)ccc21,36,94,-,52,-
CCn1c(SCC(=O)c2ccccc2)nnc1-c1cnccn1,35.9,.,.,50.0,-
Cc1cc(C)nc(Nc2ccc(C)c([N+](=O)[O-])c2)n1,-,-,-,49,-
O=C(C=Cc1ccccc1)c1cccs1,-,-,-,.,-
CCOC(=O)c1ccc(NC(=O)CNC(=O)C23CC4CC(CC(C4)C2)C3)cc1,.,-,.,-,-
Cc1ccc2c(CN3CC(C)CC(C)C3)cc(=O)oc2c1 (centres undefined),-,-,-,-,-
CC(=O)N1c2c(cc(Br)cc2S(=O)(=O)N2CCOCC2)CC1C (centres undefined),.,-,.,-,63
C[C@@H]1CCCCO[C@@H](CN(C)C(=O)Nc2cccc3ccccc23)[C@H](C)CN([C@@H](C)CO)C(=O)c2cc(NS(=O)(=O)c3ccc(F)cc3)ccc2O1,.,.,-,-,.
O=C(C[C@H]1C[C@@H]2c3cc(NC(=O)Nc4ccccc4)ccc3O[C@@H]2[C@H](CO)O1)NCC1CC1,.,.,-,-,.
O=C(Nc1nnc(C2CCCO2)s1)c1cccs1 (centres undefined),.,-,.,?,-
Cc1cc(C)n(-c2ccc(C(=O)OCc3nnc(-c4ccccc4)o3)cc2)n1,.,-,.,45.6,-
CCCN1C[C@@H](C)[C@@H](OC)CN(C)C(=O)c2cc(NC(=O)Nc3cccc(OC)c3)ccc2OC[C@H]1C,.,.,-,-,.
COc1c(CC=C(C)C)c(O)cc2oc(=O)c3c4ccc(O)cc4oc3c12,.,.,.,-,-
CCOC(=O)C1CCN(C(=O)c2cc(COc3ccc(F)cc3F)on2)CC1,-,111.1,-,.,-
Cc1ccc(OCC(=O)Nc2ccc(O)c(-c3nc4ccccc4o3)c2)cc1,-,-,.,54,-
Cc1ccc(N2CCN(C(=S)c3ccc(N(C)C)cc3)CC2)cc1,-,-,.,-,66
Fc1cccc(Cl)c1Cc1noc(/C=C/c2ccccc2)n1,-,-,.,43,-
C[C@@H]1CN([C@H](C)CO)S(=O)(=O)c2ccc(C3=CCCC3)cc2O[C@@H]1CN(C)C(=O)CN(C)C,.,.,-,-,.
Cc1ccc(C(=O)COC(=O)c2cccc(O)c2)s1,40,-,-,62,-
SMILES,Wnt act,MITF act,Xi reactivation,esBAF inh,Vif imaging
CCOc1ccc2cc(/C=C/C(=O)c3ccco3)c(Cl)nc2c1,.,.,.,56.6,?
CCCN(C)C[C@@H]1Oc2ncc(C#CCC(C)C)cc2C(=O)N([C@@H](C)CO)C[C@H]1C,.,.,-,-,.
COc1cc2ccccc2cc1C(=O)Nc1ccc(Cc2ccncc2)cc1,.,-,.,-,-
CCOC(=O)Cn1c(=NC(=O)c2ccc([N+](=O)[O-])s2)sc2ccccc21,-,-,18,.,-
O=C(C=Cc1ccccc1)c1c[nH]c2ccccc2c1=O,-,-,-,?,-
O=[N+]([O-])c1ccc(N/N=C/c2cccnc2)cc1,-,-,-,-,-
C=CCc1ccc(OC(=O)NC2CCCCC2)c(OC)c1,-,-,-,51,-
CCOc1ccccc1N1Cc2cc(C)c(C)cc2C1,-,.,-,46,-
CCCCn1nc2cc(C(=O)NCCc3cccs3)ccc2c1OCC,-,-,-,41,-
CO[C@@H]1CN(C)C(=O)c2ccc(NC(=O)NC3CCCCC3)cc2OC[C@@H](C)N(C(=O)NC2CCCCC2)C[C@H]1C,.,.,-,-,.
COc1ccc(-c2coc3c(C(=O)NCc4ccccc4)cccc23)c(C)c1,-,.,-,-,-
COc1ccc2c(-c3cc4ccc(OCc5ccc(F)cc5)cc4oc3=O)cc(=O)oc2c1,.,-,-,.,-
COc1ccc2c3c([nH]c2c1)[C@H](CO)N(C(=O)C1CCC1)CC31CN(C(=O)c2ccncc2)C1,.,.,-,.,.
CN1CCN(Cc2cc(Cl)c3cccnc3c2OC(=O)c2cccs2)CC1,62.0,-,-,.,-

# Assay outcomes as filed in PubChem.
